Source: PubChem BioAssay
Records with an inconclusive call do not appear.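 How the source made its calls, unless noted: active means growth inhibition above 25% in both replicates, a cutoff set 3 SD above the mean; inconclusive means above 25% in only one replicate; inactive means the rest.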

Assays:
[1] = OD615 S. cerevisiae growth inhibition, permissive medium, pilot counter-assay, permissive growth control for S. cerevisiae lifespan shortening project (AID 705); details: OD615, 24 h, at 10 µM, hits give high values
In short: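 System: Engineered DeaD yeast | Buffer or medium: SC raffinose/galactose permissive medium | Incubation: Cells pre-grown 4 h, then 24 h compound exposure, 30 °C humidified | Measured by: Absorbance (optical density) at 615 nm | Read-out: Reduction in yeast growth (OD615)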

[2] = Restrictive medium S. cerevisiae growth inhibition, OD615, pilot screen of yeast lifespan reduction project, restrictive growth control (AID 706;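 active means growth inhibition above a set limit, 3 SD over mean compound inhibition, in both replicates, cut at about 43% in these data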;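 further: modified DeaD lifespan yeast strain shifted to restrictive glucose medium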); details: OD615, 48 h, at 10 µM, hits give high values
In short: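 Material: modified S. cerevisiae; Medium: glucose-based CSMM-D restrictive medium; Compound dosing: one concentration, 10 µM final, 0.25% DMSO; Incubation: 48 h compound exposure at 30 °C; Measured by: OD615.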

[3] = viability gain of MRP-1-high H69AR cells under doxorubicin, pilot screen, MRP-1 activator project, CellTiter-Glo, duplicate (AID 807;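 active means viability increase at or above a cutoff of the median across tested compounds plus 3 SD, cut at about 8.5% in these data, passing the limit was not always enough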;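 further: compound pretreatment 18-22 h then 72 h combined with doxorubicin; 0% = doxorubicin alone and 100% = vehicle without doxorubicin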); details: H69AR viability with doxorubicin, CellTiter-Glo luminescence; at 10 µM; hits give high values
[4] = growth suppression of beta-catenin knockout HCT116, pilot screen, human colon tumor cells (AID 823;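 active means cell viability at or below a set limit in both duplicate runs, the limit being the all-compound median minus 4 SD, cut at about 23% in these data, passing the limit was not always enough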;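 further: 0% = wells killed by 20 µM Hyamine and 100% = untreated DMSO cell wells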); details: CellTiter-Glo, 60 h, at 10 µM, hits give low values
[5] = growth suppression of PTEN-deleted HCT116, pilot screen, cell-based, HCT116 clonal line, CellTiter-Glo (AID 824;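 active means viability at or below 27.92% in each of two runs, the all-compound median minus 4 SD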;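 further: 0% = 20 µM Hyamine control and 100% = vehicle cell control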); details: 60 h, at 10 µM, hits give low values
[6] = inhibitors of the yeast RAM network, pilot screen, dse1pr::URA3 reporter, 5-FOA selection (AID 869;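 active means inhibition over a set limit, the all-compound mean plus 3 SD, in both replicate runs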;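 further: 0% = DMSO wells with no growth and 100% = 10 µM 1-NA-PP1 with full growth; RAM network block rescues cells from 5-FOA so hits raise OD615 growth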); details: S. cerevisiae dse1pr::URA3 5-FOA growth, OD615, 2 d; at 10 µM; hits give high values; strain carries analog-sensitive mutant Cbk1 kinase
[7] = RAM signaling pathway blockade in yeast – S. cerevisiae, Pdr1DBD-CYC8 efflux-inhibited sensitized strain, primary screen (AID 1298;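 active means RAM network inhibition above 8.4% in each of two replicates, 3 SD over the compound average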;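 further: 0% = DMSO untreated cells without growth and 100% = 10 µM 1-NA-PP1 full growth; higher means more yeast growth rescued from 5-FOA killing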); details: S. cerevisiae cbk1-as DSE1-URA3 strain, 5-FOA growth OD615, 2 d; at 50 µM; hits give high values

COc1cc(NC(=O)Cn2ncc3c2-c2ccccc2OC3)cc(OC)c1OC
inactive: growth inhibition [1] -6.13% | growth inhibition [2] 6.98% | viability increase [3] -3.04% | viability [4] 86.6% | viability [5] 83.5% | inhibition [6] 2.05% | RAM network inhibition [7] 2.19%

Cc1ccc(C(=O)NCCn2cc(SCC(=O)Nc3nnc(C)s3)c3ccccc32)cc1
inactive: growth inhibition [1] 5.58% | growth inhibition [2] 24.1% | viability increase [3] 2.91% | viability [4] 62.5% | viability [5] 81.3% | inhibition [6] 1.07% | RAM network inhibition [7] 0.63%

C=CCc1c(C)nc(SCc2nc3ccccc3c(=O)[nH]2)[nH]c1=O
inactive: growth inhibition [1] 3.73% | growth inhibition [2] 15.9% | viability increase [3] 0.9% | viability [4] 94.2% | viability [5] 96.7% | inhibition [6] 0.91% | RAM network inhibition [7] 1.65%

Cc1c(C(=O)NCc2ccccc2)oc2ccc(S(=O)(=O)N3CCCC3)cc12
inactive: growth inhibition [1] -11.4% | growth inhibition [2] 3.53% | viability increase [3] -2.64% | viability [4] 97% | viability [5] 93.1% | inhibition [6] 1.49% | RAM network inhibition [7] 2.93%

Cn1c(C(=O)NCCCN2CCN(c3cccc(Cl)c3)CC2)cc2c(=O)n(C)c3ccccc3c21
inactive: growth inhibition [1] -2.52% | growth inhibition [2] -0.835% | viability increase [3] -2.92% | viability [4] 59.9% | viability [5] 59% | inhibition [6] -0.02% | RAM network inhibition [7] 7.94%

CC(C)CNS(=O)(=O)c1ccc(S(=O)(=O)N2CCN(CCC#N)CC2)cc1
inactive: growth inhibition [1] -11.7% | growth inhibition [2] -4.15% | viability increase [3] -0.2% | viability [4] 99.6% | viability [5] 103% | inhibition [6] 0.85% | RAM network inhibition [7] -0.19%

COc1ccc(C2C/C(=N\O)C(C)(C)O2)cc1 (configuration not stated)
inactive: growth inhibition [1] -16.5% | growth inhibition [2] -4.77% | viability increase [3] -0.83% | viability [4] 97.1% | viability [5] 93.7% | inhibition [6] 1.06% | RAM network inhibition [7] 3.9%

Cc1cc(C)c(S(=O)(=O)Nc2ccc(OCC(=O)O)cc2)c(C)c1
inactive: growth inhibition [1] -6.34% | growth inhibition [2] -3.2% | viability increase [3] -0.81% | viability [4] 93.7% | viability [5] 90.5% | inhibition [6] -0.28% | RAM network inhibition [7] -0.63%

NC(=O)SCC(=O)Nc1ccc(Cl)c(Cl)c1
inactive: growth inhibition [1] -0.33% | growth inhibition [2] 4.16% | viability increase [3] -7.83% | viability [4] 38% | viability [5] 42.8% | inhibition [6] 2.52% | RAM network inhibition [7] 4.56%

CCOC(=O)c1ccc(N2C(=O)CC(N3CCN(Cc4ccccc4)CC3)C2=O)cc1 (configuration not stated)
inactive: growth inhibition [1] -18.6% | growth inhibition [2] -15.4% | viability increase [3] 0.7% | viability [4] 101% | viability [5] 103% | inhibition [6] 0.175% | RAM network inhibition [7] 2.65%

Cc1nnc(SCC(=O)Nc2ccc3c(c2)COC3=O)n1-c1ccccc1
inactive: growth inhibition [1] -9.99% | growth inhibition [2] 0.555% | viability increase [3] -0.13% | viability [4] 98.8% | viability [5] 92.8% | inhibition [6] 3.27% | RAM network inhibition [7] 1.16%

O=S(=O)(Cc1ccccc1)N1CCn2c(nc3ccccc32)C1
inactive: growth inhibition [1] -14.1% | growth inhibition [2] -0.745% | viability increase [3] -0.75% | viability [4] 103% | viability [5] 97.5% | inhibition [6] 1.5% | RAM network inhibition [7] 4.75%

Cc1ccc2oc(=O)c3cnn(CC(=O)N(CCC(C)C)Cc4ccco4)c3c2c1
inactive: growth inhibition [1] -4.76% | growth inhibition [2] -1.21% | viability increase [3] -3.21% | viability [4] 88.5% | viability [5] 87.3% | inhibition [6] 0.29% | RAM network inhibition [7] 5.23%

CC(=O)c1ccc2c3c(ccc(O)c13)CC2
inactive: growth inhibition [1] -1.21% | growth inhibition [2] 7.16% | viability increase [3] -4.04% | viability [4] 97.2% | viability [5] 88% | inhibition [6] 1.52% | RAM network inhibition [7] 5.46%

CC(=O)c1ccc(OCC(C)C)c(CC(C(N)=O)C(N)=O)c1
inactive: growth inhibition [1] 1.42% | growth inhibition [2] -5.6% | viability increase [3] -1.7% | viability [4] 108% | viability [5] 96.1% | inhibition [6] 1.66% | RAM network inhibition [7] -0.2%

COc1cc(OC)c(C2N(c3ccc(Cl)cc3)C(=O)C3CCCN32)cc1OC (configuration not stated)
inactive: growth inhibition [1] -2.8% | growth inhibition [2] -2.08% | viability increase [3] -2.63% | viability [4] 105% | viability [5] 96.7% | inhibition [6] 2.59% | RAM network inhibition [7] 3.82%

CCn1cc(S(=O)(=O)CC(=O)Nc2cc(C)ccc2C)c2ccccc21
inactive: growth inhibition [1] -10.1% | growth inhibition [2] -1.18% | viability increase [3] -0.93% | viability [4] 105% | viability [5] 82.5% | inhibition [6] 2.07% | RAM network inhibition [7] 3.99%

CSC(=NS(=O)(=O)c1ccc(C)cc1)SC
inactive: growth inhibition [1] -11% | growth inhibition [2] -20.2% | viability increase [3] -1.03% | viability [4] 94.6% | viability [5] 93.1% | inhibition [6] 2.02% | RAM network inhibition [7] 4.14%

COc1ccc(NC(=O)Nc2ccc(OCC(=O)N3CCOCC3)cc2)cc1OC
inactive: growth inhibition [1] -13% | growth inhibition [2] -1.38% | viability increase [3] -2.34% | viability [4] 88.4% | viability [5] 90.5% | inhibition [6] 0.595% | RAM network inhibition [7] 0.11%

COc1ccccc1-c1c(C)nn2c(N3CCN(c4ccccc4OC)CC3)cc(C)nc12
inactive: growth inhibition [1] -0.095% | growth inhibition [2] 6.77% | viability increase [3] -1.57% | viability [4] 60.7% | viability [5] 63.2% | inhibition [6] 0.775% | RAM network inhibition [7] 1.3%

CCOC(=O)C1C(=O)NC(SC)=C(C#N)C1c1ccccc1F (configuration not stated)
inactive: growth inhibition [1] -2.39% | growth inhibition [2] -17% | viability increase [3] -2.97% | viability [4] 90.8% | viability [5] 95.5% | inhibition [6] -1% | RAM network inhibition [7] -1.66%

Cc1ccccc1-n1c(Cn2c(=O)sc3ccccc32)nnc1SCC(=O)NCC1CCCO1 (configuration not stated)
inactive: growth inhibition [1] -3.68% | growth inhibition [2] -12.2% | viability increase [3] 0% | viability [4] 100% | viability [5] 97.9% | inhibition [6] 0.82% | RAM network inhibition [7] 3.19%

COc1ccc(-c2[nH]ncc2-c2cnc(C)s2)c(O)c1
inactive: growth inhibition [1] -13.3% | growth inhibition [2] -13% | viability increase [3] -1.25% | viability [4] 99.2% | viability [5] 98.9% | inhibition [6] 2% | RAM network inhibition [7] 2.98%

CCC1(C(=O)O)NC(c2cc(OC)ccc2O)C2C(=O)N(Cc3ccccc3)C(=O)C21 (configuration not stated)
inactive: growth inhibition [1] 2.51% | growth inhibition [2] -7.93% | viability increase [3] -0.32% | viability [4] 102% | viability [5] 99.8% | inhibition [6] 0.37% | RAM network inhibition [7] 1.51%

CN(Cc1ccccc1)c1nc2c(c(=O)n(C)c(=O)n2C)n1CCSc1ncccn1
inactive: growth inhibition [1] -11.7% | growth inhibition [2] -3.17% | viability increase [3] -2.71% | viability [4] 93.8% | viability [5] 87.1% | inhibition [6] 1.42% | RAM network inhibition [7] 3.63%

CCOC(=O)CC1C(=O)NCCN1Cc1cccc(C(F)(F)F)c1 (configuration not stated)
inactive: growth inhibition [1] -4.03% | growth inhibition [2] -3.95% | viability increase [3] -1.61% | viability [4] 97.4% | viability [5] 86% | inhibition [6] 1.66% | RAM network inhibition [7] -0.14%

COc1ccc(N2CCN(C(=O)c3ccc(CNc4c(N5CCOCC5)c(=O)c4=O)cc3)CC2)cc1
inactive: growth inhibition [1] 5.2% | growth inhibition [2] 8.53% | viability increase [3] -3.13% | viability [4] 96.2% | viability [5] 98.5% | inhibition [6] -0.255% | RAM network inhibition [7] -1.5%

O=C(NCCn1ccc2ccccc21)c1ccc(S(=O)(=O)N2CCCCC2)cc1
inactive: growth inhibition [1] -12.5% | growth inhibition [2] -22.4% | viability increase [3] -5.02% | viability [4] 79.6% | viability [5] 71.1% | inhibition [6] 0.45% | RAM network inhibition [7] 4.77%

COc1cccc(N(CC(=O)NCc2cccnc2)S(C)(=O)=O)c1
inactive: growth inhibition [1] -11.3% | growth inhibition [2] -4.04% | viability increase [3] -1.47% | viability [4] 95.1% | viability [5] 94.6% | inhibition [6] 0.625% | RAM network inhibition [7] 3.01%

CCCCNC(=O)Nc1ccc(Br)cn1
inactive: growth inhibition [1] -8.62% | growth inhibition [2] 4.73% | viability increase [3] -1.6% | viability [4] 97.6% | viability [5] 96% | inhibition [6] 0.485% | RAM network inhibition [7] 6.6%

CC1CCc2nn(CC(=O)NCCCN3CCCCC3)cc2C1 (configuration not stated)
inactive: growth inhibition [1] -15.9% | growth inhibition [2] -10.3% | viability increase [3] -2.34% | viability [4] 105% | viability [5] 96.7% | inhibition [6] 1.18% | RAM network inhibition [7] 3.77%

N#Cc1c(SCC(N)=O)nc2c(c1-c1ccc(O)cc1)CCCC2
inactive: growth inhibition [1] -15.2% | growth inhibition [2] -15.6% | viability increase [3] -1.33% | viability [4] 94.5% | viability [5] 93.6% | inhibition [6] 3.51% | RAM network inhibition [7] 4.51%

CN(C)S(=O)(=O)c1ccc(NC(=O)C2COc3ccccc3O2)cc1 (configuration not stated)
inactive: growth inhibition [1] -9.66% | growth inhibition [2] -10.9% | viability increase [3] 0.49% | viability [4] 90.2% | viability [5] 83.8% | inhibition [6] 1.27% | RAM network inhibition [7] 2.63%

OC(COc1cccc2ccccc12)CN1CCN(c2ccccn2)CC1 (configuration not stated)
inactive: growth inhibition [1] -5.36% | growth inhibition [2] 1.3% | viability increase [3] -2.34% | viability [4] 84.9% | viability [5] 81.7% | inhibition [6] 0.445% | RAM network inhibition [7] 2.59%

COC(=O)COC(=O)CC(CC(N)=O)c1ccccc1 (configuration not stated)
inactive: growth inhibition [1] -8.58% | growth inhibition [2] -0.775% | viability increase [3] -0.29% | viability [4] 95% | viability [5] 102% | inhibition [6] 2.13% | RAM network inhibition [7] 3.07%

COc1cc(NS(=O)(=O)c2ccc3c(c2)oc(=O)n3C)cc(OC)c1OC
inactive: growth inhibition [1] -3.74% | growth inhibition [2] 0.425% | viability increase [3] -4.97% | viability [4] 41.9% | viability [5] 35.5% | inhibition [6] -0.355% | RAM network inhibition [7] 2.41%
